High-throughput results as filed in PubChem BioAssay.
The list is not random: actives were taken first. Their share in the collection is about 0.99%.
LYPLA2 inh – blocks human lysophospholipase 2, a PME1 counter-screen; O95372; recombinant LYPLA2, FP-Rh probe fluorescence polarization; inhibition, % at 5.9 µM; hit rate 0.38% among 320,000; AID 2177;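 active = inhibition above the screen-wide mean plus 3 SD, limit set per campaign, cut at about 26% in these data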;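 note: 0% = LYPLA2 with DMSO and 100% = wells lacking LYPLA2 enzyme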
Target sequence (O95372 whole entry, looked up): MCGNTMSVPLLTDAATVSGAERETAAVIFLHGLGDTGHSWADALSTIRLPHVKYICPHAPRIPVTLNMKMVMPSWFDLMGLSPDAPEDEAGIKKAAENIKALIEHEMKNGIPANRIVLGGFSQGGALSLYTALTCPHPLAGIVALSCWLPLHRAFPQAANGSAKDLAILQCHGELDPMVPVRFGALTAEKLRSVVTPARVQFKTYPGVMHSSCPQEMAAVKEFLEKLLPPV
PME-1 inh – PME-1 (human) inhibition. hit rate 0.53% among 320,000. Q9Y570. recombinant PME-1, FP-Rh probe fluorescence polarization. inhibition, % at 5.9 µM;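 active = inhibition above the campaign mean of all compounds plus 3 SD, cut at about 26% in these data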;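 note: competitive labeling of PME-1 active site by serine hydrolase directed probe; 0% = PME-1 with DMSO and 100% = wells lacking PME-1 enzyme; inhibitors block probe labeling so polarization falls and inhibition rises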
LYPLA1 counter – counter-screen for PME1 inhibitors: inhibitors of human LYPLA1. O75608. recombinant LYPLA1, FP-Rh probe fluorescence polarization. inhibition, % at 5.9 µM. hit rate 0.16% among 320,000. AID 2174;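 active = inhibition above the mean of all tested compounds plus 3 SD, set per campaign, cut at about 14% in these data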;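 note: inhibitors block serine hydrolase probe labeling of LYPLA1 so polarization falls; 0% = enzyme with DMSO and 100% = wells lacking LYPLA1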
Target sequence (O75608 whole entry, looked up): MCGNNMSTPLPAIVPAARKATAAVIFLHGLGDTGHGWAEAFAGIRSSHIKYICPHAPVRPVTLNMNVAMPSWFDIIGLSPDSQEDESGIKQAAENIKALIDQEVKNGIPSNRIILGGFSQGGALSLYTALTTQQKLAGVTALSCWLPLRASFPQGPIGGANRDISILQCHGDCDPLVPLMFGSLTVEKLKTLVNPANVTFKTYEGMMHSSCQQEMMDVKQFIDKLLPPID
Fam108B counter – counter-screen for RBBP9 inhibitors: inhibitors of mouse Fam108B; hit rate 0.33% among 300,000; inhibition, % at 9.51 µM; AID 1947; recombinant Fam108B, FP-Rh probe fluorescence polarization;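 active = inhibition above the screen mean inhibition plus 3 SD, computed separately per campaign, cut at about 18% in these data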;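 note: inhibitors lower polarization as less probe binds the enzyme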
RBBP9 inhibitor – blocks human serine hydrolase RBBP9; hit rate 0.2% among 220,000; recombinant RBBP9, FP-Rh probe fluorescence polarization; O75884; AID 1515; inhibition, % at 7.94 µM;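 active = inhibition above the campaign mean of all tested compounds plus 3 SD, cut at about 14% in these data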;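 note: plate controls were DMSO wells with RBBP9 for no effect and wells lacking RBBP9 protein for full effect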
Target sequence (O75884 whole entry, looked up): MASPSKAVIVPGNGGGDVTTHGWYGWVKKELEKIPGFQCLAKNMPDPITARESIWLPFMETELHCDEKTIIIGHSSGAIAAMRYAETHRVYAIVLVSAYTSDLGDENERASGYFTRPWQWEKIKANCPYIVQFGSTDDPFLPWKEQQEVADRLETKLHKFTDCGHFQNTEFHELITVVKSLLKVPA
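System: RBBP9 protein | Quantity: 2.5 µM RBBP9 dispensing solution, before mixing | Reagent: FP-Rh probe, 375 nM dispensing solution | Timing: Enzyme-compound preincubation 30 min, then probe labeling 45 min, 25 °C | Measured by: Fluorescence polarization | Read-out: % inhibition | Replication: One well per compound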
RBBP9 inh conf – confirmation of human RBBP9 inhibitors | shares compounds with RBBP9 inhibitor | hit rate 36% among 410 | inhibition, % at 7.94 µM | recombinant RBBP9, FP-Rh probe fluorescence polarization | AID 1537;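 active = inhibition above the hit cutoff derived for the primary screen, cut at about 15% in these data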;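 note: 0% = RBBP9 with DMSO and 100% = wells lacking RBBP9 protein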
* = called active by the depositor; . = no result shown.

SMILES | LYPLA2 inh | PME-1 inh | LYPLA1 counter | Fam108B counter | RBBP9 inhibitor | RBBP9 inh conf
COc1ccc(C2Nc3cccc4cccc(c34)N2)cc1 | -1 | 14 | -3 | 4 | 25* | 21*
O=C(CN1CCN(S(=O)(=O)c2ccccc2)CC1)NCCc1ccccc1 | 2 | 8 | 3 | 2 | . | .
Cc1nnc(C)n1N | 13 | 3 | 7 | 2 | 6 | .
Cc1ccc(NC(=O)Cn2c([N+](=O)[O-])cnc2C)cc1 | 12 | -9 | -2 | 2 | -12 | .
CCCc1nnc(NC(=O)CN2CCN(C)CC2)s1 | 2 | -3 | -1 | 1 | 17* | 5
CCOC(=O)C1=C(CS(=O)(=O)c2ccc(C)cc2)NC(=O)NC1c1cc(OC)c(O)c(OC)c1 (stereo not drawn) | 2 | -3 | 1 | -4 | . | .
COc1ccc(OC)c(CCNC(=O)Cn2cccc2C(=O)c2ccccc2C)c1 | -1 | -2 | 2 | -4 | 15* | 0
COCC(=O)N(Cc1cc2ccc(C)cc2[nH]c1=O)c1ccc(OC)cc1 | 2 | -1 | -2 | 1 | -2 | .
CC(=O)Nc1ccc(OCC[n+]2cccc(C(N)=O)c2)cc1 | -9 | -6 | 2 | 1 | 14* | 8
COc1ccc(-n2ccc(=O)c(C(=O)O)n2)cc1 | 7 | 4 | 5 | 4 | . | .
CCC(=O)N=c1n(C)c2ccccc2n1CCOc1ccccc1 | -1 | -3 | 7 | -3 | 16* | 6
O=C(CCc1nnc2n(CCc3ccccc3)c(=O)c3ccccc3n12)NCCCN1CCCCC1 | 5 | 2 | -2 | 1 | . | .
C=CCc1c(C)nc2ccc(C(=O)OCC)cc2c1Cl | -4 | -6 | -6 | 0 | -6 | .
N#CCc1cnc2ccccc2n1 | 4 | 22 | 3 | 10 | 16* | 2
CCOc1ncccc1C(=O)OCC(=O)Nc1cc(S(=O)(=O)N2CCOCC2)ccc1C | -4 | 5 | 1 | 0 | 0 | .
N#Cc1ccc(OCC(=O)N/N=C/C2CC=CCC2)cc1 (stereo not drawn) | -1 | -1 | -4 | 7 | -6 | .
CC(C)NC(=O)CSc1nnc(-c2ccc3ncccc3c2)n1C | 2 | -3 | 2 | -2 | -10 | .
O=C(CSc1nnc(-c2cccnc2)o1)Nc1cccc(F)c1 | 4 | 4 | 0 | -3 | . | .
Nc1nc(-c2cccnc2)nn1C(=O)CCc1ccccc1 | 12 | -2 | 5 | 1 | 14* | 6
O=C(NCCNC(=O)c1cccnc1)c1ccc(Br)cc1 | 5 | 7 | -2 | 2 | . | .
Cc1cc(O)c(-c2cc(O)c(C)cc2O)cc1O | -1 | 1 | 0 | 1 | 47* | 73*
CC1(C)OC(C)(C)/C(=C/Nc2ccc(O)cc2)C1=O | 18 | 10 | 4 | 12 | 20* | 9
CCOC(=O)c1c(C)[nH]c(N=Nc2ccccc2)c1C | 2 | 8 | 3 | 3 | 15* | 6
C=CC[n+]1c(-c2ccc(OC)c(OC)c2)csc1NNC(=O)Nc1ccccc1 | 4 | -2 | 2 | 0 | -3 | .
Oc1ccc(Br)cc1-c1nc2cnccn2c1NC1CCCC1 | -3 | 26* | 0 | 10 | -9 | .
SMILES | LYPLA2 inh | PME-1 inh | LYPLA1 counter | Fam108B counter | RBBP9 inhibitor | RBBP9 inh conf
CN=c1scc(-c2cccs2)n1/N=C/c1ccc(O)c(O)c1O | -3 | 31* | -7 | 2 | 32* | 83*
COc1ccc(-n2c(Cc3cccn3C)nnc2SCC(=O)NC2CCCC2)cc1 | -6 | -3 | 0 | -2 | 19* | 2
COc1ccc(CCN2CC(C(=O)NCc3ccccc3)CCC2=O)cc1 (stereo not drawn) | 0 | -6 | -2 | 2 | . | .
COc1ccc(Cn2c(N)c(C#N)c3nc4ccccc4nc32)cc1OC | 2 | 0 | -4 | -1 | -5 | .
Cc1cc(C)nc(SCc2ccc(C(=O)O)o2)n1 | 8 | 4 | 3 | 2 | 15* | 5
COc1ccc(N2CCN(C(=O)NCc3ccc(OC)c(OC)c3)CC2)cc1 | 3 | -3 | 0 | -2 | . | .
CC(=O)c1sc2nc(-c3ccco3)ccc2c1N | 6 | -7 | 2 | 16 | 21* | 35*
O=C(C1CCCN(c2ncnc3c2nc2n3CCCCC2)C1)N1CCN(c2ccc(Cl)cc2)CC1 (stereo not drawn) | 5 | 7 | 4 | 3 | . | .
COc1cc(C(=O)N2CCN(C(=O)c3ccccc3)CC2)cc(OC)c1OC | -5 | 3 | 0 | 0 | -6 | .
COc1ccc(-c2cc3ccccc3[nH]2)cc1 | 1 | 0 | 3 | 3 | 17* | 4
CC(Oc1ccccc1)C(=O)Nc1nnc(C2CCCCC2)s1 (stereo not drawn) | 3 | -5 | 9 | -2 | -5 | .
O=c1cc(CN2CCN(C/C=C/c3ccccc3)CC2)c2cc(O)c(-c3ccccc3)cc2o1 | 3 | 3 | -2 | 8 | -5 | .
CC1(C)CC(=O)C(C=NCCN2CCN(C(=O)c3ccc(F)cc3)CC2)=C(O)C1 | 5 | -1 | 0 | 0 | 15* | 8
O=C(Cc1ccc(S(=O)(=O)N2CCCC2)s1)N1CCN(c2ccccc2)CC1 | 0 | -1 | -1 | 1 | -8 | .
Cc1ccc(CNC(=O)Cn2ccc3cc(S(=O)(=O)N4CCCCCC4)ccc32)cc1 | 3 | 9 | -3 | -7 | . | .
C=CCn1c(=O)c2c(C)c(C)sc2n2c(Nc3ccc(OC)cc3)nnc12 | 6 | 2 | -3 | 2 | 16* | 4
Cc1ccc(C)c(OCC(=O)O/N=C(\N)c2cccnc2)c1 | 4 | -2 | 2 | 0 | 7 | .
O=C(Cc1cccs1)Nc1ccccc1NC(=O)Cc1cccs1 | 9 | -6 | 0 | 6 | 15* | 12
c1csc(C2Nc3cccc4cccc(c34)N2)c1 | -2 | 5 | -5 | 11 | 30* | 45*
COc1cc2c(cc1NC(=O)c1cccnc1)oc1ccccc12 | 5 | 28* | -5 | 14 | -6 | .
CCCCCCNc1nc(-c2ccc(OC)cc2)c(CCC(=O)O)s1 | -2 | 10 | 0 | -1 | -8 | .
O=C(c1ccc(Cn2c(=S)[nH]c3ccc(Br)cc3c2=O)cc1)N1CCN(C2CCCCC2)CC1 | -2 | -10 | -2 | -9 | -4 | .
CC1CCC(NC(=O)c2ccc(NC3=NC4CS(=O)(=O)CC4S3)cc2)CC1 (stereo not drawn) | 2 | 2 | 3 | 1 | . | .
CC(C)C(=O)N(c1cc2sc(=O)oc2c2ccccc12)S(=O)(=O)c1cccs1 | 9 | -1 | -5 | 6 | 32* | 11
CCCN1C(=O)S/C(=C/c2ccc(N3CCOCC3)o2)C1=O | -23 | -15 | -8 | -8 | 14* | 2
CCN1CCN(C(=O)C2(NC(=O)Nc3ccccc3Cl)CCCCC2)CC1 | 10 | -3 | -2 | 0 | 16* | 2
CCc1ccc(NSc2ccccc2[N+](=O)[O-])cc1 | 9 | 9 | -4 | 3 | 16* | 5
CC(C)(Oc1ccc(Cl)cc1)C(=O)O | -2 | -6 | -3 | -4 | . | .
CC1=CC(C)(C)N(S(=O)(=O)c2ccc(C)cc2)c2cc(C)ccc21 | 6 | -3 | 4 | -2 | 21* | 9
